15 molecules from ChEMBL document CHEMBL3351694, “Synthesis and SAR studies of benzyl ether derivatives as potent orally active S1P₁ agonists” (Bioorg Med Chem, 2014) can be followed below.

For orientation: Cmax means the highest concentration seen after dosing. For orientation: AUC(0-t) means the area under the concentration-time curve up to a stated or last time point. One may read the half-life as how long it takes for the measured level to halve. What is called share remaining is the share of the starting amount still present when the sample was taken. A word on the EC50: it is the concentration needed to bring the measured effect to its halfway point. The inhibition in vivo is how much of the control response was suppressed.

The test system of data set [1] is Rattus norvegicus. In words: Immunosuppressive activity in Lewis rat injected with WKAH/Hkm rat spleen cells assessed as inhibition of host versus graft reaction by measuring popliteal lymph nodes weight dosed orally at 5 mL/kg once daily for 4 successive days starting on day of spleen cell injection. The class given is functional. To be noted: po, read-out: ID50 (the source's name). The essentials:
(§1)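 Lewis rats received 1×10^7 WKAH/Hkm splenocytes intracutaneously into both hind footpads. Syngeneic controls received Lewis splenocytes. Compound suspended in 0.5% tragacanth, given orally at 5 mL/kg once daily for 4 days from the day of cell injection; 5 rats/group. Popliteal lymph node weight gain measured relative to allogeneic control. ID50 by least squares from at least three doses.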

Data set [2] is described as follows: Drug metabolism in rat plasma assessed as compound phosphorylation at 100 ug/ml at 37 degC after 3 hrs by HPLC method. The format is ADME, cell-free. The conditions noted are these: read-out: Drug metabolism. The essentials:
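Rat whole blood, citrate-treated, spiked with compound from 100 µg/mL DMSO stock and held 3 h at 37 °C. Methanol quench, centrifugation twice at 4 °C, reversed-phase HPLC with CH3CN/0.1% TFA gradient. Phosphorylation given as ratio of HPLC peak areas of phosphate to remaining parent.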

Data set [3] concerns Rattus norvegicus. Briefly: Drug level in Wistar Imamichi rat at 1 to 30 mg/kg, po. The class given is ADME, organism-based. More on the design: dose 1-30 mg/kg, route oral. The conditions noted are these: in vivo.
A short description of data set [4]: Cmax in rat at 1 mg/kg, po. The conditions noted are these: in vivo. The class given is ADME, organism-based. More on the design: dose 1 mg/kg, route oral. The essentials:
(§2)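 Single oral dose of 1.0 mg/kg parent compound in rats, n = 2 or 3. Plasma levels measured for parent and its phosphate. Cmax, AUC0-48 and T1/2 derived from plasma concentration. Half-life of phosphate taken from plasma phosphate level after dosing at 1.0 mg/kg p.o., n = 2.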

Data set [5] is described as follows: AUC (0 to 48 hrs) in rat at 1 mg/kg, po. More on the design: time < 48 hr, dose 1 mg/kg, route oral. The conditions noted are these: plasma. The class given is ADME, organism-based. In a few lines: as §2
A short description of data set [6]: Half life in rat at 1 mg/kg, po. To be noted: in vivo. The arrangement: dose 1 mg/kg, route oral. The class given is ADME, organism-based. The essentials:
as §2

Data set [7] is described as follows: Metabolic stability in rat hepatic microsomes assessed as parent compound remaining after 30 mins at 37 degC. To be noted: liver microsomes. The format is ADME, microsome. The essentials:
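Compound incubated with rat hepatic microsomes for 30 min at 37 °C; percentage of compound remaining reported.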

Data set [8] concerns Rattus norvegicus. Briefly: Induction of lymphopenia in Lewis rat assessed as reduction in lymphocyte numbers at 0.1 mg/kg, po after 4 hrs by automatic hemacytometry relative to untreated control. The class given is functional. The arrangement: scale not given: the % may be the effect or the level left. The essentials:
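Male Lewis rats, 5 weeks old, 5 per group, given saline vehicle or 0.1 mg/kg compound orally. EDTA blood drawn before and 4 h after dosing. Lymphocytes counted by automatic hemacytometer; untreated rats also counted.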

The nature of data set [9]: Half life in Lewis rat at 1 mg/kg, po. The format is ADME, organism-based. The arrangement: dose 1 mg/kg, route oral. The conditions noted are these: in vivo. In a few lines:
as §2

The target of data set [10] is Sphingosine 1-phosphate receptor 1 (Homo sapiens, UniProt P21453). In words: Agonist activity at human S1P1 receptor expressed in CHOK1 cell membranes by [35S]GTPgammaS binding assay. The format is functional, CHO-K1. In a few lines:
(§3)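 Membranes of CHO-K1 cells transfected with human S1P1 or S1P3. Phosphorylated compounds tested. Buffer: 50 mM HEPES pH 7.5, 100 mM NaCl, 5 mM MgCl2, 0.05 mg/mL saponin, with GDP and DTT. Started with [35S]GTPγS plus membrane, 60 min at room temperature, then filter harvest and scintillation counting. Binding expressed as % of 20 µM Sph-1-P response, blank-corrected, n = 2.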
On the technique in general: GTPγS resists hydrolysis and so accumulates on activated G proteins.

For data set [11], the target named is Sphingosine 1-phosphate receptor 3 (Homo sapiens, UniProt Q99500). Briefly: Agonist activity at human S1P3 receptor expressed in CHOK1 cell membranes by [35S]GTPgammaS binding assay. The class given is functional, CHO-K1. In a few lines:
as §3

The species entered for data set [12] is Homo sapiens. Briefly: Selectivity index, ratio of EC50 for human S1P3 receptor to EC50 for human S1P1 receptor.
For data set [13], the system named is Rattus norvegicus. Briefly: Immunosuppressive activity in Lewis rat injected with WKAH/Hkm rat spleen cells assessed as inhibition of host versus graft reaction by measuring popliteal lymph nodes weight dosed orally at 1 mg/kg once daily for 4 successive days starting on day of spleen cell injection. The format is functional. The conditions noted are these: route oral. The essentials: as §1

Sequence of Sphingosine 1-phosphate receptor 1 (P21453 whole entry): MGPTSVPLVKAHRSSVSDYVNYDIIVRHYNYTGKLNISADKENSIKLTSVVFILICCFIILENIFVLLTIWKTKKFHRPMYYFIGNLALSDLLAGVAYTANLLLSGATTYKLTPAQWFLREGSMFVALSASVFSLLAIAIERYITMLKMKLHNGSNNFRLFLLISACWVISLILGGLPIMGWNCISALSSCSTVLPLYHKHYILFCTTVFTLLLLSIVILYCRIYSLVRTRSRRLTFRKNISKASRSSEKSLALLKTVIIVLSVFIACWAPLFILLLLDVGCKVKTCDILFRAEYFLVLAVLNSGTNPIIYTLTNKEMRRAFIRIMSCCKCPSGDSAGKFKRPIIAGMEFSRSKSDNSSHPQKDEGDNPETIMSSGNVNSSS
Sequence of Sphingosine 1-phosphate receptor 3 (Q99500 whole entry): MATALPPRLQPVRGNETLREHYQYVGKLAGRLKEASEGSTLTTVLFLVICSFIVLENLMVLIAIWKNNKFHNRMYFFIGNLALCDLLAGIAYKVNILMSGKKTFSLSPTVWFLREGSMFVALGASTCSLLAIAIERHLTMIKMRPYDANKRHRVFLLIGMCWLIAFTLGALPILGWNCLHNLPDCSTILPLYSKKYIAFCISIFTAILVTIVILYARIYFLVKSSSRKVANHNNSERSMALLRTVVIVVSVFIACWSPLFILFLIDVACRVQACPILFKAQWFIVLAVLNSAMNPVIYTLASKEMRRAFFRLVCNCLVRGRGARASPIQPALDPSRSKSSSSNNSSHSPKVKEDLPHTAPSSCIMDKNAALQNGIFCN

With `Cc1ccc(CCCC(=O)c2ccc(COC[C@@](C)(N)CO)c(Cl)c2)cc1.Cl`, the ED50 in data set [1] turned out to be 0.39 mg/kg. The metabolised at 3 h, 100 ug/ml in [2] came out at 83.8%. The Drug uptake result in data set [3] is given as “Dose-dependent effect”. The same molecule showed a maximum concentration (Cmax) in data set [4] of 18 ng/mL. The exposure AUC(0-t) at 48 h in data set [5] came to 144 ng·h/mL. This molecule gave a half-life in data set [6] of 4.6 h. In data set [7], the share remaining at 0.5 h is 38%.
`CCCCCCCCc1ccc(CC[C@](N)(CO)COP(=O)(O)O)cc1` [FTY720-P]: the fraction remaining at 0.5 h in [7] is above 100%.
As to `Cc1ccc(CCCC(=O)c2ccc(COC[C@@](C)(N)CO)cc2)cc1.Cl`, in data set [8], the Activity is recorded as 39.5%. Also, in [1], the ED50 worked out at 0.27 mg/kg. Also, the figures for the half-life in data set [9] and in data set [6] were 7.8 h and 5.7 h, respectively. Also, the metabolised at 3 h, 100 ug/ml in data set [2] turned out to be 39.5%. The same molecule gave a Cmax in [4] of 13 ng/mL. For the same molecule, in data set [5], the AUC(0-t) at 48 h worked out at 120 ng·h/mL. For the same molecule, the fraction remaining at 0.5 h in [7] stood at 51%.
For `CCc1cc(C(=O)CCCc2ccc(C)cc2)ccc1COC[C@@](C)(N)COP(=O)(O)O`, the EC50 in data set [10] worked out at 2.3 nM; in data set [11] it was 12000 nM. Moreover, the Ratio EC50 in data set [12] was 5220.
For the molecule `Cc1ccc(CCCC(=O)c2ccc(COC[C@@](C)(N)CO)c(C)c2)cc1.Cl`, the ED50 in [1] was 0.43 mg/kg. Besides, the metabolised at 3 h, 100 ug/ml in [2] came to 38.4%. The Drug uptake result in data set [3] is reported as “Dose-dependent effect”. The molecule also displayed a Cmax in [4] of 34 ng/mL. In [5], the AUC(0-t) at 48 h came out at 200 ng·h/mL. For the same molecule, the half-life in data set [6] was determined as 4.1 h. The amount remaining at 0.5 h in data set [7] was 36%.
Consider `Cc1ccc(CCCC(=O)c2cc(C)c(COC[C@@](C)(N)COP(=O)(O)O)cc2C)cc1`, for which the EC50 in data set [10] was 6.5 nM; in [11] it was above 20000 nM. Besides, the Ratio EC50 in data set [12] was above 3080.
The corresponding values for `Cc1ccc(CCCC(=O)c2ccc(COC[C@@](C)(N)COP(=O)(O)O)c(F)c2)cc1` are 2.8 nM, 60 nM and 21.
On to `CCCCCCCCc1ccc(CCC(N)(CO)CO)cc1` [FINGOLIMOD], for which the Activity in data set [8] was 21%. For the same molecule, in [1], the ED50 is 0.33 mg/kg. Besides, in data set [9], the half-life is 32 h. Also, in data set [7], the fraction remaining at 0.5 h worked out at 97%.
On to `Cc1ccc(CCCC(=O)c2ccc(COC[C@@](C)(N)COP(=O)(O)O)cc2)cc1`, for which the half-maximal effective concentration (EC50) in data set [10] was 7 nM; in [11], 200 nM. In [12], the Ratio EC50 is 29. This molecule also registered a peak concentration (Cmax) in [4] of 72 ng/mL. In data set [5], the area under the curve AUC(0-t) at 48 h was 799 ng·h/mL. Also, the half-life in data set [6] worked out at 7.8 h. The fraction remaining at 0.5 h in data set [7] is 92%.
For the molecule `Cc1ccc(CCCC(=O)c2ccc(COC[C@@](C)(N)COP(=O)(O)O)c(C)c2)cc1`, the values for the concentration for a half-maximal effect (EC50) in [10] and in data set [11] were 3 nM and 180 nM, respectively. Besides, the Ratio EC50 in data set [12] is 60. The molecule further showed a Cmax in data set [4] of 104 ng/mL. Further, the AUC(0-t) at 48 h in [5] came out at 806 ng·h/mL. The molecule further came in with a half-life in data set [6] of 4.3 h. Also, the amount remaining at 0.5 h in data set [7] was 92%.
For `Cc1ccc(CCCC(=O)c2cc(C)c(COC[C@@](C)(N)CO)cc2C)cc1`, the inhibition in vivo at 1 mg/kg in data set [13] came to 11%. For the same molecule, in data set [2], the metabolised at 3 h, 100 ug/ml worked out at 6%.
On to `CCc1cc(C(=O)CCCc2ccc(C)cc2)ccc1COC[C@@](C)(N)CO`, for which the inhibition in vivo at 1 mg/kg in data set [13] turned out to be 10%. The metabolised at 3 h, 100 ug/ml in data set [2] came out at 13.9%.
Consider `Cc1ccc(CCCC(=O)c2ccc(COC[C@@](C)(N)COP(=O)(O)O)cc2C)cc1`, for which the EC50 in data set [10] is 19 nM; in [11] it was above 20000 nM. Besides, in data set [12], the Ratio EC50 is above 1050.
`Cc1ccc(CCCC(=O)c2ccc(COC[C@@](C)(N)COP(=O)(O)O)c(Cl)c2)cc1`: the EC50 in [10] is 4 nM; in [11], 220 nM. In data set [12], the Ratio EC50 was found to be 55. In data set [4], this molecule had a Cmax of 97 ng/mL. The molecule further registered an exposure AUC(0-t) at 48 h in data set [5] of 658 ng·h/mL. This molecule returned a half-life in [6] of 4.6 h. Also, the amount remaining at 0.5 h in data set [7] was found to be 86%.
As to `Cc1ccc(CCCC(=O)c2cc(C)c(COC[C@@](C)(N)COP(=O)(O)O)c(C)c2)cc1`, the EC50 in data set [10] turned out to be 2.2 nM; in data set [11], 340 nM. Besides, the Ratio EC50 in data set [12] came to 155.
